# A selection: hits, their analogues and other compounds. The true share with any hit is near 2.6%.
# INS-1E GSIS act: primary screen for activators of insulin secretion dependent on glucose, INS-1E cells, GLuc reporter luminescence; INS-1E GLuc reporter insulin secretion, 2-3 h; activation, % at 16.6 µM; 370,000 tested, 0.61% active;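 active means lowest replicate activation of at least 40%, so every replicate reaches that level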
# RAD54 branch: RAD54 (human) branch migration inhibition; 360,000 tested, 0.14% active; RAD54 Holliday junction branch migration, FAM/BHQ fluorescence; inhibition, % at 10.4 µM; Q92698;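 active means mean normalized replicate activity at least 40 and at least half of replicates scoring 40 or more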;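 further: inhibitors cause a drop in the FAM fluorescence signal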
# AF4-AF9 inh: blocks AF4 peptide binding to human AF9; P42568; AlphaScreen, biotin-AF4 peptide binding to FLAG-AF9; inhibition, % at 10 µM; 350,000 tested, 0.47% active;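 active means every replicate reaching a set inhibition limit, whatever the replicate mean, cut at about 25% in these data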
# Target sequence (P42568 whole entry, looked up): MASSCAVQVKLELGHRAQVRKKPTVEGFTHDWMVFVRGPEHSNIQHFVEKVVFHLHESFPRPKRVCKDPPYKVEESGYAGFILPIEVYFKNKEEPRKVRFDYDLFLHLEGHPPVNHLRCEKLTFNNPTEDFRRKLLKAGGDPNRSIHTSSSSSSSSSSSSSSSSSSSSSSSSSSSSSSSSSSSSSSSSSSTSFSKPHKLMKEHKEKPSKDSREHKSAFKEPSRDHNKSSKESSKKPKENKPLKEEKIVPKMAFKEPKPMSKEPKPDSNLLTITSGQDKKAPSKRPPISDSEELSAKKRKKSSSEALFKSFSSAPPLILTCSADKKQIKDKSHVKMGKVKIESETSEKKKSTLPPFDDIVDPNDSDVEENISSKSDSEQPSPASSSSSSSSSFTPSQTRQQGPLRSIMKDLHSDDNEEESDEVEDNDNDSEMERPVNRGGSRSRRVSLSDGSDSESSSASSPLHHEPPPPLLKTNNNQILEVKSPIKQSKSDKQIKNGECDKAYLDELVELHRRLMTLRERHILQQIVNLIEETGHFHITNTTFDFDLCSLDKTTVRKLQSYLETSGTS
# Ecoli rRNA inh: inhibitors of bacterial rRNA selective over humanized ribosomes; E. coli WT GFP vs humanized-ribosome RFP mutants, fluorescence, 24 h; active compounds read low; DMSO median 0, no signal -100; GFP signal change (wild-type ribosome), % (no concentration beside the values); 350,000 tested, 1.6% active; AID 720706;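 active means significant combined selectivity score with lowered wild-type GFP, culture density cut under 30%, mutant RFP and density less affected; inactive means any of these conditions unmet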
# E-selectin induc: E-selectin induction on HUVECs. HUVEC E-selectin immunofluorescence imaging; normalized: neutral wells 0, TNF-alpha wells 100. activation, % at 7.58 µM. 260,000 tested, 0.37% active. AID 686992;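 active means mean E-selectin-positive cell signal at least 10% of the positive control, reached in at least 60% of replicates, without over 20% cell loss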
#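 System: HUVEC, human umbilical vein endothelial cells; quantity: 3,000 cells/well; buffer or medium: EGM-2 medium, gelatin-coated wells; dosing: single-point compound dose; detection: immunofluorescence imaging; evaluation: % PE-positive cells; benchmarks: TNF-alpha, DMSO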
# RAD52 inh: blocks human RAD52 DNA annealing; P43351; recombinant RAD52 DNA annealing, FRET fluorescence; inhibition, % at 18.7 µM; 360,000 tested, 0.46% active; AID 651710;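 active means every replicate showing at least 50% inhibition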
# Numbers stand for hits; n = inactive; x = no result shown.
SMILES,INS-1E GSIS act,RAD54 branch,AF4-AF9 inh,Ecoli rRNA inh,E-selectin induc,RAD52 inh
O=C(/C=C/c1ccccc1)CCN1CCOCC1,52.4,x,n,n,n,n
Cc1c(C)c2c(OCC(=O)O)cc3c(c2oc1=O)CCC(C)(C)O3,248,n,n,n,n,n
O=C(COC(=O)/C=C/c1ccc(OC(F)F)cc1)NC1CCCCCC1,x,n,n,-18,n,n
COC(=O)C1=C(C)N(Cc2cccc(C(F)(F)F)c2)C(=NCc2ccc(OC)cc2)NC1c1cccc(F)c1 (centres undefined),84,x,x,n,n,n
COc1ccc(-c2noc(=O)n2Cc2ccc(F)cc2Cl)cc1,n,n,n,n,n,n
CCc1ccc(-c2c(C)sc(NC(=O)C3CCC3)c2C#N)cc1,139.2,n,x,x,n,x
COc1cccc(NC(=O)Nc2ccc3c(c2)C(=O)N(C)C[C@@H](OC)[C@H](C)CN[C@H](C)CO3)c1,n,n,n,n,n,59
C[C@@H]1CN([C@H](C)CO)C(=O)c2ccccc2-c2ccccc2CO[C@H]1CN(C)C(=O)Nc1ccc2c(c1)OCO2,n,n,n,n,n,n
Cc1ccc(S(=O)(=O)Nc2ccc3c(c2)CC(=O)N([C@@H](C)CO)C[C@@H](C)[C@H](CN(C)S(=O)(=O)c2c(C)noc2C)O3)cc1,n,n,n,n,n,n
COc1ccccc1NC(=O)c1ccc(NC(=O)c2ccco2)cc1,n,x,n,n,n,n
CCCNC(=O)N1C[C@@H](O)COC[C@H]2O[C@@H](CC(=O)N3CCCCC3)CC[C@@H]21,n,n,n,n,n,n
CS(=O)(=O)Nc1ccc2c(c1)[C@H]1C[C@@H](CC(=O)NCc3ccc(-c4ccccc4)cc3)O[C@H](CO)[C@H]1O2,n,n,x,n,n,x
O=C(Nc1ccc2nc(-c3ccc4nc[nH]c4c3)[nH]c2c1)c1cccs1,x,n,x,x,x,x
C[C@@H]1CN([C@@H](C)CO)C(=O)c2cccc(NC(=O)c3nc4ccccc4s3)c2O[C@H]1CN(C)CC1CC1,n,n,n,n,n,n
CN(CCOc1ccccc1Cl)Cc1ccccc1,n,n,n,n,x,n
O=C(c1ccncc1)N1CC(=O)N2[C@H](CO)[C@H](c3ccc(-c4cccnc4)cc3)[C@H]2C1,n,x,n,n,n,n
CCN1CCN(CCNC(=O)c2ccc3c(c2)N(Cc2ccc(F)cc2)C(=O)/C(=C/c2ccccc2)S3)CC1,102,66,58,n,x,73
COCC(=O)Nc1ccc2c(c1)[C@H]1C[C@@H](CC(=O)NCCc3ccccc3)O[C@H](CO)[C@H]1O2,n,n,n,n,n,n
COc1ccc(CCC(=O)OCC(=O)Nc2ccc3[nH]c(=O)[nH]c3c2)cc1,45,x,n,n,n,n
Cc1coc2cc3oc(=O)c(Cc4ccccc4)c(C)c3cc12,n,x,n,-21.6,n,n
Cc1cc(C)n2nc(-c3ccc(Br)cc3)cc2n1,n,n,n,n,x,n
O=C1c2ccccc2C(c2nnnn2Cc2ccccc2)N1Cc1ccc(F)cc1 (centres undefined),n,x,n,n,n,n
CC1CCCC(C)N1C(=O)CSc1nc2c(c(=O)n(C)c(=O)n2C)n1C (centres undefined),n,n,n,n,27,n
C=CCn1c(SC2CCOC2=O)nc2sc(C)c(C)c2c1=O (centres undefined),x,n,x,x,x,x
O=C1C(=C(c2ccccc2)N2CCOCC2)Cc2ccccc21,x,x,n,-22,x,n
Cc1noc(C)c1NC(=O)N(C)C[C@@H]1Oc2ccc(NC(=O)CCCCCC(=O)Nc3ccccc3N)cc2C(=O)N([C@H](C)CO)C[C@H]1C,n,x,n,n,n,x
COc1ccc(OCC(O)CN(CC(O)COc2ccc(OC)cc2)c2cccc(O)c2)cc1 (centres undefined),n,n,n,-30.1,x,n

# Compound activity deposited in PubChem BioAssay by Broad Institute.
